Drawing on ChEMBL document CHEMBL1141340, “Protein phosphatase inhibitors isolated from Spongia irregularis collected in Papua New Guinea” (J Nat Prod, 2007), this text covers IC50 and Activity for six compounds.

Each structure is given as a SMILES string. Active and inactive are the calls of the source. No cut-off for these calls is given here.

The IC50 is the point on the concentration scale where inhibition reaches its midpoint.

A short description of assay [1]: Inhibition of calcineurin.
The nature of assay [2]: Inhibition of PP1c. In short, it runs like this:
(§1)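 Enzyme source was purified catalytic subunits of protein phosphatases PP-1 and PP-2A. Results are reported as IC50.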

Assay [3] can be described thus: Inhibition of PP2A. In a few lines: as §1

Take `CC1=CCCC(C)(C)C1CC/C(C)=C/CCC(CCCc1ccoc1)COP(O)(O)=S` (stereo unspecified): in assay [1], the IC50 was 70 µM.
As for `C[C@@H]1CC[C@@H]2C(=CCCC2(C)C)[C@]1(C)CCC(CCCc1ccoc1)COP(=O)(O)O` (stereo partly specified), the IC50 in assay [1] was found to be 230 µM; in assay [2], 36 µM.
With `C[C@@H]1CC[C@@H]2C(=CCCC2(C)C)[C@]1(C)CCC(CCCc1ccoc1)COS(=O)(=O)O` (stereo partly specified), the IC50 in assay [1] was found to be 69 µM; in assay [2], 64 µM; in assay [3] it was 140 µM.
On to `CC1=CCCC(C)(C)C1CC/C(C)=C/CCC(CO)CCCc1ccoc1` (stereo unspecified), for which the outcome in assay [1] was inactive.
As for `CC(C)CCN1CC=C(CCCC(CC[C@@]2(C)C3=CCCC(C)(C)[C@@H]3CC[C@H]2C)COS(=O)(=O)O)C1=O` (stereo partly specified) [IREGULARASULFATE], in assay [1], the IC50 was found to be 59 µM.
In the case of `CC1=CCCC(C)(C)C1CC/C(C)=C/CCC(CCCc1ccoc1)COS(=O)(=O)O` (stereo unspecified) [HIPPOSULFATE C], the IC50 in assay [1] turned out to be 66 µM; in assay [2], 71 µM; in assay [3], 130 µM.
